Legend:
MDA-MB-231 [1] = test: Cell cycle arrest in estrogen receptor deficient human MDA-MB-231 cells assessed as appearance of polyploidy at 100 nM after 72 hrs using propidium iodide staining by flow cytometry relative to control; format: functional
In short: (§1)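 MDA-MB-231 cells seeded at 18 × 10⁴ cells/mL and exposed to 1% (v/v) ethanol vehicle or compound at final concentrations (10 nM, 100 nM, 10 µM at all times; 1 µM also at 24 and 72 h). Cells harvested after 24, 48 or 72 h and treated with RNase A and propidium iodide for at least 30 min at 37 °C. 10,000 cells read at 488 nm by flow cytometry. Percent cells per phase reported, including polyploid; mean ± SD of three experiments.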

MDA-MB-231 [2] = test: Cell cycle arrest in estrogen receptor deficient human MDA-MB-231 cells assessed as accumulation at S phase at 10 nM after 48 hrs using propidium iodide staining by flow cytometry relative to control; format: functional
In short: (§2)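 MDA-MB-231 cells in DMEM with 10% FBS and 2 mM L-glutamine, seeded at 18 × 10⁴ cells/mL. Exposed to test agent at the stated final concentration, or to 1% (v/v) ethanol vehicle, for 24, 48 or 72 h. Harvested by scraping and centrifugation, then RNase A treatment and propidium iodide DNA staining for at least 30 min at 37 °C. 10,000 cells per sample read at 488 nm by flow cytometry; mean ± SD of three experiments.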

MDA-MB-231 [3] = test: Cell cycle arrest in estrogen receptor deficient human MDA-MB-231 cells assessed as accumulation at sub-G1 phase at 10 nM after 72 hrs using propidium iodide staining by flow cytometry relative to control; format: functional; in short: as §2
MDA-MB-231 [4] = test: Cell cycle arrest in estrogen receptor deficient human MDA-MB-231 cells assessed as accumulation at S phase at 100 nM after 24 hrs using propidium iodide staining by flow cytometry relative to control; format: functional; in short: as §2
MDA-MB-231 [5] = test: Cell cycle arrest in estrogen receptor deficient human MDA-MB-231 cells assessed as accumulation at sub-G1 phase at 1 uM after 72 hrs using propidium iodide staining by flow cytometry relative to control; format: functional; in short: as §2
MDA-MB-231 [6] = test: Cell cycle arrest in estrogen receptor deficient human MDA-MB-231 cells assessed as accumulation at S phase at 10 uM after 72 hrs using propidium iodide staining by flow cytometry relative to control; format: functional; in short: as §2
MDA-MB-231 [7] = test: Cell cycle arrest in estrogen receptor deficient human MDA-MB-231 cells assessed as accumulation at G2/M phase at 100 nM after 72 hrs using propidium iodide staining by flow cytometry relative to control; format: functional; in short: as §2
MDA-MB-231 [8] = test: Cell cycle arrest in estrogen receptor deficient human MDA-MB-231 cells assessed as accumulation at sub-G1 phase at 10 nM after 48 hrs using propidium iodide staining by flow cytometry relative to control; format: functional; in short: as §2
MDA-MB-231 [9] = test: Cell cycle arrest in estrogen receptor deficient human MDA-MB-231 cells assessed as accumulation at G2/M phase at 100 nM after 48 hrs using propidium iodide staining by flow cytometry relative to control; format: functional; in short: as §2
MDA-MB-231 [10] = test: Cell cycle arrest in estrogen receptor deficient human MDA-MB-231 cells assessed as accumulation at G1 phase at 10 uM after 72 hrs using propidium iodide staining by flow cytometry relative to control; format: functional; in short: as §2
MDA-MB-231 [11] = test: Cell cycle arrest in estrogen receptor deficient human MDA-MB-231 cells assessed as accumulation at G2/M phase at 1 uM after 24 hrs using propidium iodide staining by flow cytometry relative to control; format: functional; in short: as §2
MDA-MB-231 [12] = test: Cell cycle arrest in estrogen receptor deficient human MDA-MB-231 cells assessed as accumulation at G1 phase at 1 uM after 24 hrs using propidium iodide staining by flow cytometry relative to control; format: functional; in short: as §2
MCF7 = test: Antiproliferative activity against human MCF7 cells expressing estrogen receptor after 72 hrs by MTT assay; format: functional, cell-based; conditions: MCF7, 72 h
MDA-MB-231 [13] = test: Cell cycle arrest in estrogen receptor deficient human MDA-MB-231 cells assessed as accumulation at sub-G1 phase at 1 uM after 24 hrs using propidium iodide staining by flow cytometry relative to control; format: functional; in short: as §2
MDA-MB-231 [14] = test: Cell cycle arrest in estrogen receptor deficient human MDA-MB-231 cells assessed as accumulation at sub-G1 phase at 100 nM after 24 hrs using propidium iodide staining by flow cytometry relative to control; format: functional; in short: as §2
MDA-MB-231 [15] = test: Cell cycle arrest in estrogen receptor deficient human MDA-MB-231 cells assessed as accumulation at G1 phase at 10 uM after 48 hrs using propidium iodide staining by flow cytometry relative to control; format: functional; in short: as §2
MDA-MB-231 [16] = test: Cell cycle arrest in estrogen receptor deficient human MDA-MB-231 cells assessed as appearance of polyploidy at 10 uM after 48 hrs using propidium iodide staining by flow cytometry relative to control; format: functional; in short: as §1
MDA-MB-231 [17] = test: Cell cycle arrest in estrogen receptor deficient human MDA-MB-231 cells assessed as appearance of polyploidy at 100 nM after 48 hrs using propidium iodide staining by flow cytometry relative to control; format: functional; in short: as §1
MDA-MB-231 [18] = test: Cell cycle arrest in estrogen receptor deficient human MDA-MB-231 cells assessed as accumulation at G1 phase at 10 nM after 48 hrs using propidium iodide staining by flow cytometry relative to control; format: functional; in short: as §2
MDA-MB-231 [19] = test: Cell cycle arrest in estrogen receptor deficient human MDA-MB-231 cells assessed as accumulation at G2/M phase at 10 nM after 48 hrs using propidium iodide staining by flow cytometry relative to control; format: functional; in short: as §2
MDA-MB-231 [20] = test: Cell cycle arrest in estrogen receptor deficient human MDA-MB-231 cells assessed as appearance of polyploidy at 10 nM after 48 hrs using propidium iodide staining by flow cytometry relative to control; format: functional; in short: as §2
MDA-MB-231 [21] = test: Cell cycle arrest in estrogen receptor deficient human MDA-MB-231 cells assessed as accumulation at sub-G1 phase at 10 nM after 24 hrs using propidium iodide staining by flow cytometry relative to control; format: functional; in short: as §2
MDA-MB-231 [22] = test: Cell cycle arrest in estrogen receptor deficient human MDA-MB-231 cells assessed as accumulation at sub-G1 phase at 10 uM after 24 hrs using propidium iodide staining by flow cytometry relative to control; format: functional; in short: as §2
MDA-MB-231 [23] = test: Cell cycle arrest in estrogen receptor deficient human MDA-MB-231 cells assessed as accumulation at S phase at 10 nM after 24 hrs using propidium iodide staining by flow cytometry relative to control; format: functional; in short: as §2
MDA-MB-231 [24] = test: Cell cycle arrest in estrogen receptor deficient human MDA-MB-231 cells assessed as accumulation at G2/M phase at 10 uM after 72 hrs using propidium iodide staining by flow cytometry relative to control; format: functional; in short: as §2
MDA-MB-231 [25] = test: Cell cycle arrest in estrogen receptor deficient human MDA-MB-231 cells assessed as appearance of polyploidy at 1 uM after 72 hrs using propidium iodide staining by flow cytometry relative to control; format: functional; in short: as §2
MDA-MB-231 [26] = test: Cell cycle arrest in estrogen receptor deficient human MDA-MB-231 cells assessed as accumulation at G1 phase at 100 nM after 48 hrs using propidium iodide staining by flow cytometry relative to control; format: functional; in short: as §2
MDA-MB-231 [27] = test: Cell cycle arrest in estrogen receptor deficient human MDA-MB-231 cells assessed as appearance of polyploidy at 10 uM after 72 hrs using propidium iodide staining by flow cytometry relative to control; format: functional; in short: as §1
MDA-MB-231 [28] = test: Cell cycle arrest in estrogen receptor deficient human MDA-MB-231 cells assessed as accumulation at S phase at 10 uM after 48 hrs using propidium iodide staining by flow cytometry relative to control; format: functional; in short: as §2
MDA-MB-231 [29] = test: Cell cycle arrest in estrogen receptor deficient human MDA-MB-231 cells assessed as accumulation at G1 phase at 10 nM after 24 hrs using propidium iodide staining by flow cytometry relative to control; format: functional; in short: as §2

Work on COc1ccc(C2CC(=O)N2c2cc(OC)c(OC)c(OC)c2)cc1O (stereo not given) yielded an Activity (MDA-MB-231 [1]) of 2.99%, an Activity (MDA-MB-231 [2]) of 13.36% and an Activity (MDA-MB-231 [3]) of 15.25%. For the same compound, the Activity (MDA-MB-231 [4]) was 6.05%, the Activity (MDA-MB-231 [5]) was 50.53% and the Activity (MDA-MB-231 [6]) was 9.66%. It also gave an Activity (MDA-MB-231 [7]) of 12.62%, an Activity (MDA-MB-231 [8]) of 11.57% and an Activity (MDA-MB-231 [9]) of 36.42%. The Activity (MDA-MB-231 [10]) was 17.14%, the Activity (MDA-MB-231 [11]) was 63.16% and the Activity (MDA-MB-231 [12]) was 19.22%. The IC50 (MCF7) was 17 nM, the Activity (MDA-MB-231 [13]) was 7.08% and the Activity (MDA-MB-231 [14]) was 4.88%. The Activity (MDA-MB-231 [15]) was 14.44%, the Activity (MDA-MB-231 [16]) was 2.28% and the Activity (MDA-MB-231 [17]) was 4.61%. For the same compound, the Activity (MDA-MB-231 [18]) was 45.25%, the Activity (MDA-MB-231 [19]) was 23.71% and the Activity (MDA-MB-231 [20]) was 6.1%. The Activity (MDA-MB-231 [21]) was 3.72%, the Activity (MDA-MB-231 [22]) was 3.18% and the Activity (MDA-MB-231 [23]) was 12.55%. For the same compound, the Activity (MDA-MB-231 [24]) was 21.81%, the Activity (MDA-MB-231 [25]) was 5.97% and the Activity (MDA-MB-231 [26]) was 10.76%. For the same compound, the Activity (MDA-MB-231 [27]) was 3.38%, the Activity (MDA-MB-231 [28]) was 4.47% and the Activity (MDA-MB-231 [29]) was 48.33%.

Reference: ChEMBL document CHEMBL1629485, “Lead identification of conformationally restricted β-lactam type combretastatin analogues: synthesis, antiproliferative activity and tubulin targeting effects” (Eur J Med Chem, 2010)
